Screening data as filed in PubChem.
ABHD4 inh: ABHD4 inhibitors, primary screen, biochemical, fluorescence polarization, mouse | (Lyso)-N-acylphosphatidylethanolamine lipase (Mus musculus), Q8VD66 | purified mABHD4, FP-Rh probe fluorescence polarization | inhibition, % at 8.92 µM | 370,000 tested, 0.54% active | AID 720543, 2013;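 active means inhibition exceeding the mean over every tested compound plus 3 SD, cut at about 30% in these data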;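 further: 0% = plate median of compound wells and 100% = S159A mutant with DMSO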
Target sequence (Q8VD66 whole entry, looked up): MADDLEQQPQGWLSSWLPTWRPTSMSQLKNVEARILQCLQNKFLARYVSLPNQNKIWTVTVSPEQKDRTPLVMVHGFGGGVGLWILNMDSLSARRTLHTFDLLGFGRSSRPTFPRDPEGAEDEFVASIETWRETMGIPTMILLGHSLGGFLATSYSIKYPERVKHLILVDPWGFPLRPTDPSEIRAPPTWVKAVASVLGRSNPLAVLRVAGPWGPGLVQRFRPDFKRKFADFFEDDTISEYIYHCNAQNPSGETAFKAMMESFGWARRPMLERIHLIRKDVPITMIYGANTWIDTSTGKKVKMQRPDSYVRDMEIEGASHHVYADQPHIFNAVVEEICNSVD
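Doses – 8.92 µM, single dose · Material – wild-type mouse ABHD4 protein · Replication – single well per compound (singlicate) · Measure – percent inhibition of probe binding, normalized to plate controls · Schedule – 45 min compound pre-incubation plus 60 min probe step, 25 °C · Detection – fluorescence polarization with parallel and perpendicular emission, 525/598 nm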
ARNT-TACC3 inh: disruptors of ARNT/TACC3 protein interaction, primary screen, biochemical, AlphaScreen, single concentration | AID 623870, 2012 | 390,000 tested, 0.66% active | inhibition, % at 9.99 µM | Transforming acidic coiled-coil-containing protein 3 (Homo sapiens), Q9Y6A5 | AlphaScreen His-ARNT PAS-B/GST-TACC3 binding, luminescence; TACC3 fragment carries E629A point mutation;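 active means mean inhibition of replicates at least 50% and at least half of replicates each reaching 50%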;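 further: 0% = complete ARNT plus TACC3 wells and 100% = ARNT alone without TACC3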
HTRA1 inh: HTRA1 serine protease inhibitors, primary screen, biochemical, fluorescence polarization, HTS; Q92743; recombinant HTRA1, FP-rhodamine activity-based probe; 340,000 tested, 0.5% active; inhibition, % at 5.96 µM; in the data active means inhibition above about 36%;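 further: 0% = enzyme with DMSO and 100% = wells lacking enzyme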
SIAE primary: human SIAE inhibitors, primary screen, biochemical, fluorescence polarization, FP-Rh probe, 1536-well HTS; SIAE FP-Rh probe binding; inhibition, % at 9.66 µM; 370,000 tested, 0.69% active;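 active means inhibition above a cutoff: mean of compounds within the control limits plus 3 SD of those, cut at about 17% in these data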;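 further: 0% = plate median of compound wells and 100% = probe without SIAE protein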
TCR-CD3 inh: inhibitors of human TCR-CD3 interaction, primary screen, biochemical, fluorescence, TAMRA-labeled TCR probe. inhibition, % at 9.4 µM. 360,000 tested, 0.37% active. AID 651800, 2012; in the data active means inhibition above about 19%;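 further: recombinant mutant TCR 2C K166C tagged with TAMRA read by polarization; 0% = receptor in buffer alone and 100% = receptor with positive control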
HTRA1 inh conf: HTRA1 protease inhibitors, retest, confirmation, biochemical, fluorescence polarization; shares compounds with HTRA1 inh; recombinant HTRA1, FP-rhodamine activity-based probe; inhibition, % at 5.96 µM; 1,600 tested, 66% active; AID 540248, 2011;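 active means mean inhibition over three repeats above a set limit taken from the earlier primary screen, cut at about 37% in these data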;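 further: 0% = HTRA1 with DMSO and 100% = wells lacking HTRA1; inhibitors block probe binding so polarization drops and inhibition rises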
* marks the source's active call; other numbers are inactive results; nt = no result given. The list is not random: actives were taken first. Their share in the collection is about 1.8%.

SMILES	ABHD4 inh	ARNT-TACC3 inh	HTRA1 inh	SIAE primary	TCR-CD3 inh	HTRA1 inh conf
O=C(NC[C@@H]1[C@@H](c2ccccc2)[C@@H](CO)N1Cc1ccccn1)C1CC1	nt	23	nt	nt	nt	nt
CC(C)(C)c1ccc(O)c(N=Cc2cc(Br)ccc2O)c1	18	6	41*	8	9	42*
Cc1ccc(C(NC(=O)C(C)C)c2cc([N+](=O)[O-])c3cccnc3c2O)cc1 (stereo unspecified)	17	50*	37*	3	-4	65*
O=C(/C=C/c1cccs1)NC(=S)NNC(=O)c1ccccc1O	6	40	48*	6	-11	58*
O=C(Cc1c[nH]c2ccccc12)Nc1ccc(Nc2cccnc2)c(Br)c1	11	nt	nt	8	1	nt
CN(C)S(=O)(=O)c1ccc(SCC(=O)Nc2cccc(S(=O)(=O)N3CCCC3)c2)nc1	3	-2	-4	-2	8	nt
C[C@@H]1CN([C@H](C)CO)C(=O)Cc2cc(NC(=O)Cc3cn(C)c4ccccc34)ccc2O[C@H]1CN(C)Cc1ccc(C(=O)Nc2ccccc2N)cc1	nt	-9	nt	nt	nt	nt
O=C(NCC[C@H]1CC[C@@H](NS(=O)(=O)c2ccccc2)[C@@H](CO)O1)c1ccccc1F	nt	3	nt	nt	nt	nt
CC(=O)Oc1cc(C(=O)OCC(=O)NC23CC4CC(CC(C4)C2)C3)cc(OC(C)=O)c1OC(C)=O	24	-3	66*	10	49*	75*
CO[C@@H]1CN(C)C(=O)c2ccc(NC(=O)C3CCCCC3)cc2OC[C@@H](C)N(Cc2cccnc2)C[C@H]1C	nt	1	nt	nt	nt	nt
COc1ccc(-c2nn(-c3ccccc3)cc2/C=N/N2C(=O)CSC2=S)cc1	22	18	68*	-1	9	53*
O=C(Nc1ccccc1C(=O)NCCCn1ccnc1)c1ccccc1	nt	1	5	nt	nt	nt
CC(C)C(=O)NC(c1cccs1)c1cc([N+](=O)[O-])c2cccnc2c1O (stereo unspecified)	nt	60*	38*	nt	nt	37*
CN(C)c1ccc(N=Cc2cccn2C)cc1	35*	60*	42*	15	14	7
Cc1nonc1C(=O)N/N=C/c1ccc(O)c(O)c1	13	-1	23	9	7	nt
COc1cccc(C2Nc3c(F)cc(Br)cc3C3C=CCC32)c1OC (stereo unspecified)	1	0	44*	2	2	-19
C[C@H]1CN([C@@H](C)CO)S(=O)(=O)c2ccc(C3=CCCC3)cc2O[C@@H]1CN(C)Cc1ccccn1	nt	4	nt	nt	nt	nt
O=C(Oc1ccc(/C=N/NC(=O)c2ccccc2O)cc1)c1ccccc1	-6	-3	41*	-4	1	-6
C[C@H](CO)N1C[C@H](C)[C@H](CN(C)C(=O)Nc2ccc(F)cc2)OCCCC[C@H](C)Oc2ccc(NS(=O)(=O)c3ccc(F)cc3)cc2C1=O	nt	6	nt	nt	nt	nt
NC(=O)c1cc2c3ccccc3ccn2c1-c1ccccc1	-6	-1	42*	6	-5	29
COc1ccccc1NS(=O)(=O)c1cc(N)ccc1N1CCOCC1	3	-8	37*	6	-4	-13
CCC(=O)N[C@H]1CC[C@@H](CCn2cc(CN(C)C)nn2)O[C@H]1CO	nt	6	nt	nt	nt	nt
COc1cc(N=Nc2ccc(Br)cc2)cc(C=O)c1O	12	nt	46*	-8	12	56*
Fc1ccc(NC(=S)NNc2ncc(C(F)(F)F)cc2Cl)c(F)c1	7	42	46*	5	11	69*
COc1cc2c(cc1OC)C(=O)C(Br)CC2 (stereo unspecified)	nt	nt	42*	nt	nt	6
SMILES	ABHD4 inh	ARNT-TACC3 inh	HTRA1 inh	SIAE primary	TCR-CD3 inh	HTRA1 inh conf
Cc1cc(-c2ccccc2)nc(N/N=C/c2ccc(O)cc2O)n1	24	8	41*	14	-2	75*
S=c1[nH]nc(Nc2ccc(Cl)cc2)s1	5	3	2	7	6	nt
CCOC(=O)c1cc2c(=Cc3ccc(N(C)C)cc3)c3ccccc3n2[n+]1C	-68	nt	46*	-45	-22	2
COc1cccc(/C=N/Nc2ncnc3scc(-c4ccccc4)c23)c1O	8	41	45*	3	4	2
O=C(Oc1c(Cl)cc(Cl)c2cccnc12)c1cccs1	15	1	45*	10	-5	24
Oc1ccc(/C=N/Nc2cccc3cccnc23)c(O)c1	29	18	47*	7	-5	33
CN1/C(=C\C=Nc2ccc3ccccc3c2)C(C)(C)c2ccccc21	nt	2	-22	nt	nt	nt
C[C@H](CO)N1C[C@H](C)[C@H](CN(C)C(=O)Nc2ccccc2)Oc2ccc(NC(=O)Nc3cccc4ccccc34)cc2C1=O	nt	-1	nt	nt	nt	nt
Cc1cccc(NC(=O)Oc2ccc(Cl)c3cccnc23)c1	-1	nt	54*	11	-2	41*
CCOC(=O)C1CCCN(C2=C(NS(=O)(=O)c3ccc(Br)cc3)C(=O)c3ccccc3C2=O)C1 (stereo unspecified)	25	44	46*	13	3	62*
COc1ccc(S(=O)(=O)N(C)C[C@@H]2Oc3ccc(NC(=O)Nc4ccc(F)cc4)cc3CC(=O)N([C@@H](C)CO)C[C@@H]2C)cc1	nt	11	nt	nt	nt	nt
COc1ccc(S(=O)(=O)Nc2cccc3c2O[C@@H](CN(C)C(=O)NC2CCCCC2)[C@H](C)CN([C@@H](C)CO)C3=O)cc1	nt	-9	nt	nt	nt	nt
NC(=O)/C(=N\OC(=O)c1ccco1)c1nc(-c2ccc(Br)cc2)cs1	14	16	67*	-41	4	47*
CO[C@H]1CN(C)C(=O)c2cc(NC(=O)Nc3c(C)noc3C)ccc2OC[C@@H](C)N(CC2CC2)C[C@H]1C	nt	-8	nt	nt	nt	nt
Cc1ccccc1Nc1nc(NCc2ccco2)c2ccccc2n1	20	9	-32	-1	0	nt
CC(N=Cc1cccc(O)c1O)c1ccccc1 (stereo unspecified)	nt	26	66*	nt	nt	100*
N#CC(C#N)=C1C=C2C=C(N3CCOCC3)CCC2CC1 (stereo unspecified)	1	nt	6	0	4	nt
CC(C)CC(=O)NC(NC(=S)Nc1cccc2cccnc12)C(Cl)(Cl)Cl (stereo unspecified)	-6	9	-10	-1	-2	nt
Cc1ccc(NC(=S)NNc2ncc(C(F)(F)F)cc2Cl)cc1	8	8	38*	1	-2	36
COc1ccc(OC)c(/C=N/NC(=O)CCc2ccc(O)c(O)c2)c1	12	0	53*	-2	5	79*
C[C@H](NC(=O)[C@@H]1[C@@H](CO)[C@@H]2Cn3c(cccc3=O)[C@@H]2N1CC1CC1)c1ccccc1	nt	-7	nt	nt	nt	nt
CCOc1cc(N2CCOCC2)c(OCC)cc1NC(=O)c1nn(CC)c(=O)c2ccccc12	4	4	41*	1	-3	45*
